Converted amounts (≈) assume the structure as drawn.
What was measured:
Format in all cases: functional
Streptococcus pyogenes [1] = assay: Antibacterial activity against constitutive-resistant to macrolide, licosamide and streptogramin Streptococcus pyogenes 166 GR-Micro by broth microdilution method
In short: (§1)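 MICs by CLSI broth microdilution with double dilutions, except that Streptococcus medium used 5% horse serum in place of lysed blood. Bacteria were pre-grown on Columbia agar with 5% sheep blood (streptococci) or Mueller–Hinton agar (staphylococci).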

Streptococcus pyogenes [2] = assay: Antibacterial activity against efflux mediated macrolide-resistant Streptococcus pyogenes Finland 2 by broth microdilution method; in short: as §1
Enterococcus faecalis = assay: Antibacterial activity against Enterococcus faecalis ATCC 29213 by broth microdilution method
In short: (§2)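 CLSI broth microdilution with double dilutions in 96-well plates. For streptococci, 5% horse serum replaced lysed blood in the medium. Inocula were grown on Columbia agar with 5% sheep blood for streptococci, Mueller–Hinton chocolate agar for H. influenzae, and Mueller–Hinton agar for staphylococci. Read-out is MIC in mg/L.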

Streptococcus pneumoniae [3] = assay: Antibacterial activity against erythromycin susceptible Streptococcus pneumoniae SP 030 by broth microdilution method; in short: as §2
Streptococcus pneumoniae [4] = assay: Antibacterial activity against constitutive-resistant to macrolide, licosamide and streptogramin Streptococcus pneumoniae 58 Spain by broth microdilution method; in short: as §1
Streptococcus pyogenes [5] = assay: Antibacterial activity against erythromycin susceptible Streptococcus pyogenes 3565 by broth microdilution method; in short: as §2
Streptococcus pneumoniae [6] = assay: Antibacterial activity against efflux mediated macrolide-resistant Streptococcus pneumoniae Ci137 by broth microdilution method; in short: as §1
Haemophilus influenzae = assay: Antibacterial activity against Haemophilus influenzae ATTC 49247 by broth microdilution method; in short: as §2
Staphylococcus aureus [7] = assay: Antibacterial activity against Staphylococcus aureus ATCC 13709 by broth microdilution method; in short: as §2
Staphylococcus aureus [8] = assay: Antibacterial activity against constitutive-resistant to macrolide, licosamide and streptogramin Staphylococcus aureus PK2 by broth microdilution method; in short: as §1
Staphylococcus aureus [9] = assay: Antibacterial activity against inducible-resistant to macrolide, licosamide and streptogramin Staphylococcus aureus 90265/97 by broth microdilution method; in short: as §1
Streptococcus pneumoniae [10] = assay: Antibacterial activity against inducible-resistant to macrolide, licosamide and streptogramin Streptococcus pneumoniae 134 GR-M by broth microdilution method; in short: as §1
Escherichia coli = assay: Antibacterial activity against Escherichia coli ATCC 25922 by broth microdilution method; in short: as §2
Staphylococcus aureus [11] = assay: Antibacterial activity against efflux mediated macrolide-resistant Staphylococcus aureus PK1 by broth microdilution method; in short: as §1
Streptococcus pyogenes [12] = assay: Antibacterial activity against inducible-resistant to macrolide, licosamide and streptogramin Streptococcus pyogenes Finland 11 by broth microdilution method; in short: as §1
Moraxella catarrhalis = assay: Antibacterial activity against Moraxella catarrhalis ATCC 23246 by broth microdilution method; in short: as §2

Q: `CC[C@H]1OC(=O)[C@H](C)[C@@H](O[C@H]2C[C@@](C)(OC)[C@@H](O)[C@H](C)O2)[C@H](C)[C@@H](O[C@@H]2O[C@H](C)C[C@H](N(C)C)[C@H]2O)[C@](C)(O)C[C@@H](C)CN(C)[C@H](C)[C@@H](O)[C@]1(C)O` [AZITHROMYCIN] was tested. Which MIC (Streptococcus pyogenes [1]) did it give?
A: Its MIC is over 64 µg/mL.

Q: And the MIC (Streptococcus pyogenes [2])?
A: Its MIC is 8 µg/mL (≈ 10.7 µM).

Q: And the MIC (Enterococcus faecalis)?
A: Its MIC is 4 µg/mL (≈ 5.34 µM).

Q: And the MIC (Streptococcus pneumoniae [3])?
A: Its MIC is at most 0.125 µg/mL.

Q: And the MIC (Streptococcus pneumoniae [4])?
A: The MIC was over 64 µg/mL.

Q: What about the MIC (Streptococcus pyogenes [5]) of the same compound?
A: The MIC was at most 0.125 µg/mL.

Q: What about the MIC (Streptococcus pneumoniae [6]) of the same compound?
A: Its MIC is 8 µg/mL (≈ 10.7 µM).

Q: What about the MIC (Haemophilus influenzae) of the same compound?
A: Its MIC is 1 µg/mL (≈ 1.34 µM).

Q: And the MIC (Staphylococcus aureus [7])?
A: Its MIC is 0.5 µg/mL (≈ 0.668 µM).

Q: And the MIC (Staphylococcus aureus [8])?
A: Its MIC is over 64 µg/mL.

Q: What about the MIC (Staphylococcus aureus [9]) of the same compound?
A: The MIC was over 64 µg/mL.

Q: And the MIC (Streptococcus pneumoniae [10])?
A: The MIC was over 64 µg/mL.

Q: And the MIC (Escherichia coli)?
A: The MIC was 2 µg/mL (≈ 2.67 µM).

Q: What about the MIC (Staphylococcus aureus [11]) of the same compound?
A: The MIC was over 64 µg/mL.

Q: What about the MIC (Streptococcus pyogenes [12]) of the same compound?
A: The MIC was 16 µg/mL (≈ 21.4 µM).

Q: What about the MIC (Moraxella catarrhalis) of the same compound?
A: The MIC was at most 0.125 µg/mL.
